Measured values as given in PMC3113683 (Biochemistry, 2009).
Changes are numbered by the printed parent chain. No end group written: not given here. *: point of attachment. Biotin = O=C1N[C@H]2[C@H](CS[C@H]2CCCCC(=O)*)N1

How the values were obtained:
LYP300 = biological target: T1, LYP300 (Homo sapiens, UniProt Q9Y2R2); assay: Phosphatase assay, trans effect of peptides on LYP300; assay type: biochemical; settings: Figure 5A,C; 5 nM LYP300; DiFMUP; Bis-Tris pH 6.0
T1 sequence (Q9Y2R2 1-300): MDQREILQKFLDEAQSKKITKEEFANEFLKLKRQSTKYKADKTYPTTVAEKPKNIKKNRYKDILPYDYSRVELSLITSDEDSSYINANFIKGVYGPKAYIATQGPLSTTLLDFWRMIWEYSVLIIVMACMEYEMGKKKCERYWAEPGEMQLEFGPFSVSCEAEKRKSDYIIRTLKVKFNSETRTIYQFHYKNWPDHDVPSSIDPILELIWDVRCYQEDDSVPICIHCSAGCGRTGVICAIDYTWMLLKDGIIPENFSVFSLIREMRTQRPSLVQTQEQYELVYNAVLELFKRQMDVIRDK

LYP [1] = assay: Phosphatase kinetics of LYP300 and LYP320 from E. coli on pTyr peptide; assay type: biochemical, human; settings: purified from bacterial lysates
LYP [2] = assay: Phosphatase kinetics of LYP300 and LYP320 from E. coli on DiFMUP; assay type: biochemical, human; settings: purified from bacterial lysates
Summary of the method: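 LYP300 and LYP320 (aa 1−300, 1−320) expressed in BL21(DE3) from pET28a. Purified by Ni2+-NTA, His tag cleaved with thrombin, protease removed on benzamidine, dialysed into 50 mM Tris-HCl pH 8.0, 0.5 mM EDTA, 1 mM DTT. 5 nM enzyme was assayed in Bis-Tris pH 6.0/DTT over a DiFMUP concentration range. Fluorescence (ex 360, em 460 nm) was read continuously at initial rate. Triplicates were corrected against no-enzyme blanks and fitted to Michaelis–Menten.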

[3] = Gel filtration chromatography; assay type: physicochemical; settings: Superdex 75 10/300 GL; TNE and phosphatase buffers
LYP [4] = settings: ref [7], [18]; cited from earlier work
[5] = test system: T cell receptor (TCR) signaling; settings: cited from earlier work; for Inhibition of T cell receptor signaling: T cells, ref [4]-[8]
LYP [6] = assay type: biochemical, human; settings: Figure 2C; Vmax, 1 nM enzyme, 0.4 mM DiFMUP, triplicate
Summary of the method: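 FLAG-tagged full-length LYP and C-terminal truncations (aa 1−300, 1−423, 1−517, 1−600) were expressed in baculovirus-infected Sf9 cells. They were purified on M2-FLAG beads, eluted with FLAG peptide plus DTT into 50 mM Tris-HCl pH 8.0, 0.5 mM EDTA, 1 mM DTT (>80% pure). Activity was measured under Vmax conditions in 50−100 mM Bis-Tris pH 6.0, 1−5 mM DTT. DiFMUP hydrolysis was followed continuously by fluorescence (ex 360, em 460 nm), with background subtracted using no-enzyme triplicates.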

LYP [7] = assay type: biochemical, human; settings: Figure 2D; Vmax, 1 nM enzyme, 0.16 mM peptide, triplicate
PEP = settings: immunoprecipitated full-length PEP vs amino acids 1−290; ref [5]; cited from earlier work

In the case of “HSGTESQAKHCIPEKNHTLQ [peptide of amino acids 301−320]”, the “Inhibition of LYP300 phosphatase activity by peptide” value (LYP300) is reported as “substantial inhibition of the phosphatase activity”.

For “biotin-ATAPRIDDEIPPPLPVRTPESFIVVEEAGEFSPNVPKSLS (Biotin-ATAPRIDDEIPPPLPVRTPESFIVVEEAGEFSPNVPKSLS) [peptide of amino acids 604−643, reference compound]”, the “Inhibition of LYP300 phosphatase activity by peptide” value (LYP300) was “did not lead to any significant inhibition of the phosphatase activity”.

B1: LYP320: LYP truncation, amino acids 1−320 (protein)
chain: MDQREILQKFLDEAQSKKITKEEFANEFLKLKRQSTKYKADKTYPTTVAEKPKNIKKNRYKDILPYDYSRVELSLITSDEDSSYINANFIKGVYGPKAYIATQGPLSTTLLDFWRMIWEYSVLIIVMACMEYEMGKKKCERYWAEPGEMQLEFGPFSVSCEAEKRKSDYIIRTLKVKFNSETRTIYQFHYKNWPDHDVPSSIDPILELIWDVRCYQEDDSVPICIHCSAGCGRTGVICAIDYTWMLLKDGIIPENFSVFSLIREMRTQRPSLVQTQEQYELVYNAVLELFKRQMDVIRDKHSGTESQAKHCIPEKNHTLQ
modifications: left off: His6, end not stated, cleaved
With B1 the “Activity relative to LYP300 on pTyr peptide” value (LYP [1]) was “consistently less active than LYP300”, the “Activity relative to LYP300 on DiFMUP” value (LYP [2]) was “consistently less active than LYP300” and the “Oligomeric state by gel filtration” value [3] was “elute as monomers”.

B2: LYP-W620: genetic variant of LYP carrying Trp620 instead of Arg620 in the C-terminal domain (protein, UniProt Q9Y2R2 1-807, looked up, variant R620W)
Tyrosine-protein phosphatase …: MDQREILQKFLDEAQSKKITKEEFANEFLKLKRQSTKYKADKTYPTTVAEKPKNIKKNRYKDILPYDYSRVELSLITSDEDSSYINANFIKGVYGPKAYIATQGPLSTTLLDFWRMIWEYSVLIIVMACMEYEMGKKKCERYWAEPGEMQLEFGPFSVSCEAEKRKSDYIIRTLKVKFNSETRTIYQFHYKNWPDHDVPSSIDPILELIWDVRCYQEDDSVPICIHCSAGCGRTGVICAIDYTWMLLKDGIIPENFSVFSLIREMRTQRPSLVQTQEQYELVYNAVLELFKRQMDVIRDKHSGTESQAKHCIPEKNHTLQADSYSPNLPKSTTKAAKMMNQQRTKMEIKESSSFDFRTSEISAKEELVLHPAKSSTSFDFLELNYSFDKNADTTMKWQTKAFPIVGEPLQKHQSLDLGSLLFEGCSNSKPVNAAGRYFNSKVPITRTKSTPFELIQQRETKEVDSKENFSYLESQPHDSCFVEMQAQKVMHVSSAELNYSLPYDSKHQIRNASNVKHHDSSALGVYSYIPLVENPYFSSWPPSGTSSKMSLDLPEKQDGTVFPSSLLPTSSTSLFSYYNSHDSLSLNSPTNISSLLNQESAVLATAPRIDDEIPPPLPVWTPESFIVVEEAGEFSPNVPKSLSSAVKVKIGTSLEWGGTSEPKKFDDSVILRPSKSVKLRSPKSELHQDRSSPPPPLPERTLESFFLADEDCMQAQSIETYSTSYPDTMENSTSSKQTLKTPGKSFTRSKSLKILRNMKKSICNSCPPNKPAESVQSNNSSSFLNFGFANRFSKPKGPRNPPPTWNI
For B2, the “Phosphatase activity of variant” value (LYP [4]) is given as “increased phosphatase activity” and the “Effect of variant on signaling” value ([5]; ref [7], [18]) is given as “gain-of-function inhibitor of signaling”.

B3: LYP: lymphoid tyrosine phosphatase LYP, encoded by the PTPN22 gene (protein, UniProt Q9Y2R2 1-807, looked up)
Tyrosine-protein phosphatase …: B2 Tyrosine-protein phosphatase … with W620R
modifications: HA tag
For B3, the “Inhibition of T cell receptor signaling” value [5] is listed as “potently inhibit T cell receptor (TCR) signaling”.

B4: LYP300: truncation of LYP immediately C-terminal to the catalytic domain (amino acids 1−300) (protein)
chain: T1 sequence (Q9Y2R2 1-300)
modifications: left off: HA, N-terminal, kept
In the case of B4, the “Phosphatase activity on DiFMUP” value (LYP [6]) is reported as “greatly increased phosphatase activity”, the “Phosphatase activity on pTyr peptide” value (LYP [7]) is reported as “greatly increased phosphatase activity” and the “Oligomeric state by gel filtration” value [3] is reported as “elute as monomers”.

B5: PEP: mouse homologue of LYP called PEST-enriched phosphatase (protein, UniProt P29352 1-802, looked up)
Tyrosine-protein phosphatase …: MDQREILQQLLKEAQKKKLNSEEFASEFLKLKRQSTKYKADKIYPTTVAQRPKNIKKNRYKDILPYDHSLVELSLLTSDEDSSYINASFIKGVYGPKAYIATQGPLSTTLLDFWRMIWEYRILVIVMACMEFEMGKKKCERYWAEPGETQLQFGPFSISCEAEKKKSDYKIRTLKAKFNNETRIIYQFHYKNWPDHDVPSSIDPILQLIWDMRCYQEDDCVPICIHCSAGCGRTGVICAVDYTWMLLKDGIIPKNFSVFNLIQEMRTQRPSLVQTQEQYELVYSAVLELFKRHMDVISDNHLGREIQAQCSIPEQSLTVEADSCPLDLPKNAMRDVKTTNQHSKQGAEAESTGGSSLGLRTSTMNAEEELVLHSAKSSPSFNCLELNCGCNNKAVITRNGQARASPVVGEPLQKYQSLDFGSMLFGSCPSALPINTADRYHNSKGPVKRTKSTPFELIQQRKTNDLAVGDGFSCLESQLHEHYSLRELQVQRVAHVSSEELNYSLPGACDASCVPRHSPGALRVHLYTSLAEDPYFSSSPPNSADSKMSFDLPEKQDGATSPGALLPASSTTSFFYSNPHDSLVMNTLTSFSPPLNQETAVEAPSRRTDDEIPPPLPERTPESFIVVEEAGEPSPRVTESLPLVVTFGASPECSGTSEMKSHDSVGFTPSKNVKLRSPKSDRHQDGSPPPPLPERTLESFFLADEDCIQAQAVQTSSTSYPETTENSTSSKQTLRTPGKSFTRSKSLKIFRNMKKSVCNSSSPSKPTERVQPKNSSSFLNFGFGNRFSKPKGPRNPPSAWNM
For B5, the “Catalytic activity vs catalytic domain alone” value (PEP) is given as “much lower than the activity of the catalytic domain alone” and the “Inhibition of T cell receptor signaling” value [5] is given as “potently inhibit T cell receptor (TCR) signaling”.
